Source: ChEMBL document CHEMBL4219021, “Discovery of a Small-Molecule Degrader of Bromodomain and Extra-Terminal (BET) Proteins with Picomolar Cellular Potencies and Capable of Achieving Tumor Regression” (J Med Chem, 2018)
pIC50, pKi: −log10 of the molar value. Active and inactive are the calls of the source. The calls are words filed in the database; no cut-off is given here.

Columns and labels:
[1] = molecular target: T1, Bromodomain-containing protein 2 (Homo sapiens, UniProt P25440); test: Inhibition of FAM-labeled ZBA248 binding to recombinant N-terminal His6-tagged BRD2 bromodomain 1 (72 to 205 residues) (unknown origin) expressed in Escherichia coli Rosetta2 DE3 after 30 mins by fluorescence polarization assay
[2] = molecular target: T1, Bromodomain-containing protein 2; test: Inhibition of FAM-labeled ZBA248 binding to recombinant N-terminal His6-tagged BRD2 bromodomain 2 (349 to 460 residues) (unknown origin) expressed in Escherichia coli Rosetta2 DE3 after 30 mins by fluorescence polarization assay
[3] = molecular target: T2, Bromodomain-containing protein 3 (Homo sapiens, UniProt Q15059); test: Inhibition of FAM-labeled ZBA248 binding to recombinant N-terminal His6-tagged BRD3 bromodomain 1 (24 to 144 residues) (unknown origin) expressed in Escherichia coli Rosetta2 DE3 after 30 mins by fluorescence polarization assay
[4] = molecular target: T2, Bromodomain-containing protein 3; test: Inhibition of FAM-labeled ZBA248 binding to recombinant N-terminal His6-tagged BRD3 bromodomain 2 (306 to 417residues) (unknown origin) expressed in Escherichia coli Rosetta2 DE3 after 30 mins by fluorescence polarization assay
[5] = molecular target: T3, Bromodomain-containing protein 4 (Homo sapiens, UniProt O60885); test: Inhibition of FAM-labeled ZBA248 binding to recombinant N-terminal His6-tagged BRD4 bromodomain 1 (44 to 168 residues) (unknown origin) expressed in Escherichia coli Rosetta2 DE3 after 30 mins by fluorescence polarization assay
[6] = molecular target: T3, Bromodomain-containing protein 4; test: Inhibition of FAM-labeled ZBA248 binding to recombinant N-terminal His6-tagged BRD4 bromodomain 2 (333 to 460 residues) (unknown origin) expressed in Escherichia coli Rosetta2 DE3 after 30 mins by fluorescence polarization assay
RS4-11 [7] = test: Cytotoxicity against human RS4:11 cells assessed as cell growth inhibition after 4 days by WST-8 assay; format: functional, cell-based; details: RS4-11, 96 h
MOLM-13 [8] = test: Cytotoxicity against human MOLM13 cells assessed as cell growth inhibition after 4 days by WST-8 assay; format: functional, cell-based; details: MOLM-13, 96 h
[9] = molecular target: T4, Protein cereblon/Bromodomain-containing protein 4/Cullin-4A (Homo sapiens) (UniProt O60885+Q96SW2+Q13619); test: Induction of cereblon/cullin 4A-mediated BRD4 degradation in human RS4:11 cells at 30 to 1000 nM after 24 hrs by Western blot method; format: cell-based
Method in brief: (§1)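 Western blot of RS4;11 cells (2 × 10⁶ cells/well) in RPMI 1640 with 10% FBS, 37 °C, 5% CO₂, used within three months of thawing. Compound exposure was 3 h or 24 h at the indicated concentrations. Cells were lysed in RIPA with protease inhibitors, and BRD2, BRD3 and BRD4 were detected with specific antibodies, with GAPDH as loading control.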

[10] = molecular target: T5, Protein cereblon/Bromodomain-containing protein 2/Cullin-4A (Homo sapiens) (UniProt P25440+Q96SW2+Q13619); test: Induction of cereblon/cullin 4A-mediated BRD2 degradation in human RS4:11 cells at 30 to 1000 nM after 24 hrs by Western blot method; format: cell-based
Method in brief: (§2)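 RS4;11 cells (2 × 10⁶/well) treated for 24 h at the indicated concentrations. Lysed in RIPA with protease inhibitors and immunoblotted for BRD2, BRD3, BRD4, c-Myc and PARP, with GAPDH as loading control.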

[11] = molecular target: T6, Protein cereblon/Bromodomain-containing protein 3/Cullin-4A (Homo sapiens) (UniProt Q15059+Q96SW2+Q13619); test: Induction of cereblon/cullin 4A-mediated BRD3 degradation in human RS4:11 cells at 30 to 1000 nM after 24 hrs by Western blot method; format: cell-based; method in brief: as §1
[12] = molecular target: T6, Protein cereblon/Bromodomain-containing protein 3/Cullin-4A (Homo sapiens); test: Induction of cereblon/cullin 4A-mediated BRD3 degradation in human RS4:11 cells at 100 to 300 nM after 3 hrs by Western blot method; format: cell-based
Method in brief: (§3)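 RS4;11 cells (2 × 10⁶/well) treated for 3 h at the indicated concentrations. Lysed in RIPA with protease inhibitors and immunoblotted for BRD2, BRD3 and BRD4 with specific antibodies.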

[13] = molecular target: T4, Protein cereblon/Bromodomain-containing protein 4/Cullin-4A (Homo sapiens); test: Induction of cereblon/cullin 4A-mediated BRD4 degradation in human RS4:11 cells at 100 to 300 nM after 3 hrs by Western blot method; format: cell-based; method in brief: as §1
[14] = molecular target: T5, Protein cereblon/Bromodomain-containing protein 2/Cullin-4A (Homo sapiens); test: Induction of cereblon/cullin 4A-mediated BRD2 degradation in human RS4:11 cells at 100 to 300 nM after 3 hrs by Western blot method; format: cell-based; method in brief: as §3
RS4-11 [15] = test: Induction of cell cycle arrest in human RS4:11 cells after 24 hrs by propidium iodide staining based flow cytometry; format: functional
Method in brief: (§4)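 RS4;11 or MOLM-13 cells treated with compound for 24 h, then analyzed by flow cytometry. Cell cycle read by propidium iodide staining and apoptosis by annexin V/propidium iodide staining.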

MOLM-13 [16] = test: Induction of cell cycle arrest in human MOLM13 cells after 24 hrs by propidium iodide staining based flow cytometry; format: functional; method in brief: as §4
RS4-11 [17] = test: Induction of apoptosis in human RS4:11 cells at 30 to 300 nM after 24 hrs by Annexin-V/propidium iodide staining based flow cytometry; format: functional, cell-based; method in brief: as §4
MOLM-13 [18] = test: Induction of apoptosis in human MOLM13 cells at 30 to 300 nM after 24 hrs by Annexin-V/propidium iodide staining based flow cytometry; format: functional, cell-based; method in brief: as §4
Homo sapiens = species: Homo sapiens; test: Induction of cereblon/cullin 4A-mediated BET degradation in human RS4:11 cells assessed as downregulation of c-myc protein level at 300 to 1000 nM after 24 hrs by Western blot method; format: cell-based; method in brief: as §2

T2 sequence (Q15059 whole entry, the tested form may be a part): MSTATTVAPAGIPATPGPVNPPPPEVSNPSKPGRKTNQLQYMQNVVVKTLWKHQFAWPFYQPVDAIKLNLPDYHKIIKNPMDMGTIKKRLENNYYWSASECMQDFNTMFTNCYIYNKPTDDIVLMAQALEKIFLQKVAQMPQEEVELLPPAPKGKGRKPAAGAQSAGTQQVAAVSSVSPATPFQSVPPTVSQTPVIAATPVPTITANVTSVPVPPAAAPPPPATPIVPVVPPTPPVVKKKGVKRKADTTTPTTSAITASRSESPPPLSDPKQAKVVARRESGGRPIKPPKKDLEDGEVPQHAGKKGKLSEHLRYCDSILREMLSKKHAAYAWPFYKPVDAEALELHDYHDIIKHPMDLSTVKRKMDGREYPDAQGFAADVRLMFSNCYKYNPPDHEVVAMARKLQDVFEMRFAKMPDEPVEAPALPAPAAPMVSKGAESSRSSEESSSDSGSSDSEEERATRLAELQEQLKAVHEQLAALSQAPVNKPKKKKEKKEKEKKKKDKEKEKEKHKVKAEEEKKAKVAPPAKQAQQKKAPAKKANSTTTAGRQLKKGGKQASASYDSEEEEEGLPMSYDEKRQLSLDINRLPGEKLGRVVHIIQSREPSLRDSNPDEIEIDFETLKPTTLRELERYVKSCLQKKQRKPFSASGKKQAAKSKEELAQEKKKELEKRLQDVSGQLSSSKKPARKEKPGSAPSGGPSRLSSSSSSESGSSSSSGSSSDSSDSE
T1 sequence (P25440 whole entry, the tested form may be a part): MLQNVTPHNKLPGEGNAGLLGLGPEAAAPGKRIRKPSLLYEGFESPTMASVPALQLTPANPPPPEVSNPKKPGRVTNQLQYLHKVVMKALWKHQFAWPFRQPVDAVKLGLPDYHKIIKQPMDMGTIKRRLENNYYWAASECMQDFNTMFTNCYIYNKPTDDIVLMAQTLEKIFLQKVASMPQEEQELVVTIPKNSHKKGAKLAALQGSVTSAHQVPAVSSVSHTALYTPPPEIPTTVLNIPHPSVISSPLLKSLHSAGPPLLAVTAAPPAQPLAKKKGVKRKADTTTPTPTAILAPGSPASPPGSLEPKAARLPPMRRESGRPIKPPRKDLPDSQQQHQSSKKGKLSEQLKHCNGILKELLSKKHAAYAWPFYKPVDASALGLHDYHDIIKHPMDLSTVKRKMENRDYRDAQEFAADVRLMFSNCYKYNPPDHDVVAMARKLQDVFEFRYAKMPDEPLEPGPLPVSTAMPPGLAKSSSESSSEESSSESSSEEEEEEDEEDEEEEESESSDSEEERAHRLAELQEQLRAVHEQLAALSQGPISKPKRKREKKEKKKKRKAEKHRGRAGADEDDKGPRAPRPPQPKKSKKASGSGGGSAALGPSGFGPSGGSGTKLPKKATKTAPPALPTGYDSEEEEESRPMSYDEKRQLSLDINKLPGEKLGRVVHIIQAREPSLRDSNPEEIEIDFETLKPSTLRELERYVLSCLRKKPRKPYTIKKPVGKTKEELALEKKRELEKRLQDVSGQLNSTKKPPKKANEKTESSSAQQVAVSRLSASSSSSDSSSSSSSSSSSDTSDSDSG
T6 sequence (Q13619 whole entry, looked up): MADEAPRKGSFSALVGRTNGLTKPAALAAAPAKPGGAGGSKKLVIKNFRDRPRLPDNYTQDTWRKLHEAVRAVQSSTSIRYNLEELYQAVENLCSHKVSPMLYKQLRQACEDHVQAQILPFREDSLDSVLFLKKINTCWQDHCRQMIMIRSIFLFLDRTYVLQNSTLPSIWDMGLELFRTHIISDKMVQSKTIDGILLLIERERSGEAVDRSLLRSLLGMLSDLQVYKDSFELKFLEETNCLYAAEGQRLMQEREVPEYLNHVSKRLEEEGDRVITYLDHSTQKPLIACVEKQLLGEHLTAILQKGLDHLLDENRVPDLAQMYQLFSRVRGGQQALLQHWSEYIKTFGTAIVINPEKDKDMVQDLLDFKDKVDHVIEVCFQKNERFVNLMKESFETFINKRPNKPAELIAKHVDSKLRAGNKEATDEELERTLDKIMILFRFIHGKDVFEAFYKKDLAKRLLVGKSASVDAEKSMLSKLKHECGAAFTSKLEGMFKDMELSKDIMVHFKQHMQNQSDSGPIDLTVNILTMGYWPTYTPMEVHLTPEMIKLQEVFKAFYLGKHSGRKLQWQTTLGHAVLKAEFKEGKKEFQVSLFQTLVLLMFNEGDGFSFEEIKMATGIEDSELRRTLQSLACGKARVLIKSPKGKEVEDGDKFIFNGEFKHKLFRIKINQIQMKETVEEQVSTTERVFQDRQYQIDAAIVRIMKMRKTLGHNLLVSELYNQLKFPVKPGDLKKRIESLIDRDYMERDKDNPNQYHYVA
T6 sequence (Q15059 whole entry, looked up): as the sequence (Q15059 whole entry, the tested form may be a part) above
T6 sequence (Q96SW2 whole entry, looked up): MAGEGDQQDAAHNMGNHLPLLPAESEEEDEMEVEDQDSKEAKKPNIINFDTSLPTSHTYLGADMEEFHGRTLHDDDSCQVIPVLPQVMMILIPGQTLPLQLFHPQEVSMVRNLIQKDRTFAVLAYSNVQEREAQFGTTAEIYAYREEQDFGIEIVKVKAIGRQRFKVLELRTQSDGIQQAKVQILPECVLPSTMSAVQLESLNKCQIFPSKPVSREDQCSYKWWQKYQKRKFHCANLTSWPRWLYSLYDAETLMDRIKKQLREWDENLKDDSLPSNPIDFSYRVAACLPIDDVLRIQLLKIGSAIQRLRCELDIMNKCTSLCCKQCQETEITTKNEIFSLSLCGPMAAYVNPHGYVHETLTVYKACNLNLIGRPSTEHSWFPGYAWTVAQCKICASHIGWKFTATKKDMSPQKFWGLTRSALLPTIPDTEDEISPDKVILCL
T5 sequence (P25440 whole entry, looked up): as the sequence (P25440 whole entry, the tested form may be a part) above
T5 sequence (Q13619 whole entry, looked up): as the sequence (Q13619 whole entry, looked up) above
T5 sequence (Q96SW2 whole entry, looked up): as the sequence (Q96SW2 whole entry, looked up) above

Work on CCn1nc(C2CC2)cc1Nc1nc(C(=O)NC)nc2[nH]c3cc(-c4c(C)noc4C)c(OC)cc3c12 yielded a pIC50 [1] of 8.51, a pKi [1] of 9.05 and a pIC50 [2] of 8.41. For the same molecule, the pKi [2] was 9.57, the pIC50 [3] was 8.18 and the pKi [3] was 9.74. The pIC50 [4] was 8.72, the pKi [4] was 9.68 and the pIC50 [5] was 8.15. The pKi [5] was 9.30, the pIC50 [6] was 8.15 and the pKi [6] was 9.00. The pIC50 (RS4-11 [7]) was 7.62, the pIC50 (MOLM-13 [8]) was 7.59 and the Activity [9] was “inactive”. The Activity [10] was “inactive”, the Activity [11] was “inactive” and the Activity [12] was “inactive”. For the same molecule, the Activity [13] was “inactive”, the Activity [14] was “inactive” and the Activity (RS4-11 [15]) was “Dose-dependent effect”. The Activity (MOLM-13 [16]) was “Dose-dependent effect”, the Activity (RS4-11 [17]) was “inactive” and the Activity (MOLM-13 [18]) was “inactive”. For the same molecule, the Activity (Homo sapiens) was “Active”.
